High-throughput results: PubChem BioAssay, The Scripps Research Institute Molecular Screening Center
CHO parental Ca: counter-screen: ATP calcium response change in parental CHO cells | parental CHO-K1, ATP-induced calcium, Fluo-8 fluorescence | AID 463079 | 0.63% of 330,000 active | inhibition, % at 5.6 µM;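 active = inhibition above that plate's mean sample inhibition plus 3 SD, cut at about 26% in these data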;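 note: 0% = ATP-challenged DMSO wells and 100% = DMSO wells without ATP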
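material = parental CHO cells | also added = ATP as calcium-mobilizing challenge | dosing = single point at 5.6 µM | detection = intracellular calcium via Fluo-8 no-wash fluorescent dye | read-out = % inhibition | benchmarks = low control ATP plus DMSO, high control DMSO only | repeats = one well per compound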
OX1R antag-1: antagonists of human orexin 1 receptor; CHO/OX1R cells, Fluo-8 calcium fluorescence, orexin A; inhibition, % at 5 µM; 0.43% of 330,000 active;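 active = inhibition above its plate's threshold, mean inhibition of all tested compounds on the plate plus 3 SD, cut at about 37% in these data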;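 note: 0% = orexin A challenge wells and 100% = SB-334867-A antagonist wells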
OX1R antag-2: blocks the human orexin 1 receptor; 1.8% of 330,000 active; OX1R-expressing cells, FRET antagonist read-out; O43613; inhibition, % at 6.6 µM; in the data active = inhibition mostly above about 38%, no sharp cut-off; inactive = mostly below about 40%;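 note: 0% = agonist challenge alone and 100% = reference antagonist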
OXTR potentiate: potentiators of human oxytocin receptor; P30559; activation, % at 3 µM; CHO-OTR cells, Fluo-8 calcium fluorescence, potentiator mode; 0% = oxytocin EC15, 100% = EC100; 0.061% of 320,000 active; AID 2445;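 active = activation above that plate's cutoff, the mean activation of tested compounds plus 3 SD, cut at about 6.6% in these data, passing the limit was not always enough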;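 note: 100% uses oxytocin at 75 nM as the full agonist control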
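Replication – single well per compound, singlicate · Assay system – CHO cell line stably expressing human OTR · Timing – 6 min pre-incubation, 100 s read · Measure – normalized max/min fluorescence ratio, % activation · Doses – 3.0 µM, one dose · Detection – Fluo-8 calcium dye fluorescence · Probe or stimulus – oxytocin near EC15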
V1aR counter: counter-screen for oxytocin receptor agonists: human V1a receptor agonists. P37288. CHO-V1R cells, Fluo-8 calcium fluorescence, agonist mode; 0% DMSO, 100% 3 nM vasopressin. activation, % at 3 µM. 0.25% of 320,000 active;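 active = activation above the mean activation of all tested compounds plus 3 SD, per screening run, cut at about 20% in these data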;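 note: signal is peak over basal fluorescence ratio across a 100 second FLIPR read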
Target sequence (P37288 whole entry, looked up): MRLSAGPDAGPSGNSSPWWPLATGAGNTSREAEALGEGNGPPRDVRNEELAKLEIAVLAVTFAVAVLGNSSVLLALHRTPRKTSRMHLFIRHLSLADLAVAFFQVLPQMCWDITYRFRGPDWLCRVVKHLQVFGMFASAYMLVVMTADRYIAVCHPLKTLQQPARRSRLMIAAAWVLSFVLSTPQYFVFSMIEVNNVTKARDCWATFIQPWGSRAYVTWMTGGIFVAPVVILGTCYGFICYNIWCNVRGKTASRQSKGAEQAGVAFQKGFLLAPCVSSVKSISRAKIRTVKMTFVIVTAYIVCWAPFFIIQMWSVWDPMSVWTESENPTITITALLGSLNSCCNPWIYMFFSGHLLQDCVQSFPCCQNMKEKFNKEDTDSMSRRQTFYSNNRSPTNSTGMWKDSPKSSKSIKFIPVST
OXTR agonist: human OXTR agonism. AID 2435. CHO-OTR cells, Fluo-8 calcium fluorescence; normalized: DMSO 0%, oxytocin 100%. P30559. 0.32% of 320,000 active. activation, % at 3 µM;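 active = activation above the mean of all tested compounds plus 3 SD, cutoff set per screening run, cut at about 20% in these data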;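 note: peak over basal fluorescence ratio from a 100 s FLIPR kinetic read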
The depositor's hits bear a star; nt = no result given. Shown are actives, neighbours in structure and some others; about 2.7% of the full set was active somewhere.

SMILES	CHO parental Ca	OX1R antag-1	OX1R antag-2	OXTR potentiate	V1aR counter	OXTR agonist
NC(=O)CCN1CCN(CCOC2Cc3cc(Cl)ccc3Sc3ccccc32)CC1 (stereo unspecified)	-5.8	-11.0	6.4	-6.8	2.7	4.9
CN(C)c1ccc(/C=C2\CCC/C(=C\c3ccccc3)C2=O)cc1	50.8*	36.6	23.6	-7.9	11.6	14.7
C/C(=N\NC(=O)CCc1c(C)n[nH]c1C)c1ccc([N+](=O)[O-])cc1	-4.2	-8.1	27.5	-4.7	-1.2	-1.5
CN(C)CCCN(C(=O)COc1ccccc1)c1nc2ccc(Cl)cc2s1	-13.5	-2.6	20.4	-9.0	7.0	9.2
COc1ccc(NC(=O)COC(=O)Cn2cnc3ccccc32)cc1	-3.9	-6.9	1.1	-4.6	1.6	1.5
COc1cccc2cc(C(=O)CS(=O)(=O)c3ccc(Cl)cc3)c(=O)oc12	-15.9	-18.5	42.7*	-10.6	0.4	0.2
O=[N+]([O-])c1ccc(N2CCCCC2)nc1	-29.9	-14.4	35.4	-3.9	-1.0	-0.5
Cc1cc(C)cc(NC(=O)c2nnn(Cc3cc(C)ccc3C)c2N)c1	67.6*	80.3*	11.8	-27.0	41.7*	35.4*
c1cncc(Nc2nc(-c3cccnc3)cs2)c1	-5.6	-13.7	12.1	-3.2	-1.3	0.7
CCc1nn(CCCC(=O)NCc2ccccc2Br)c(=O)c2cc3occc3n12	-22.1	-28.9	16.8	-7.1	0.9	-0.3
COc1cccc(OCC(=O)Nc2ccncc2)c1	-1.3	-0.5	10.7	-20.2	6.3	10.0
Cn1cc(C(=O)N/N=C/c2ccc3c(c2)OCO3)c2ccccc21	-4.5	11.2	43.1*	-4.1	-0.6	-1.5
Cc1cc(OCC(=O)Nc2ccc(N3CCCC3)cc2)cc(C)c1Cl	-14.1	-15.0	5.9	-6.0	-0.4	-0.3
O=C(COC(=O)c1cc([N+](=O)[O-])ccc1N1CCOCC1)Nc1ccc(Cl)cc1	-0.9	-13.9	52.4*	-2.7	2.2	-0.6
Clc1ccc2c(N/N=C/c3ccc(Br)cc3)ccnc2c1	49.1*	7.7	15.4	-8.3	1.4	-1.0
FC(F)(F)c1ccc(NC(=S)NCc2ccccc2)cc1	29.8*	28.1	17.8	-12.6	7.8	5.5
Cc1cccc(C)c1N/C=C/c1onc(C)c1[N+](=O)[O-]	-22.4	-10.6	17.9	-18.4	0.0	-1.4
Oc1ccc(Br)cc1/C=N/n1c(-c2ccccc2)n[nH]c1=S	1.1	-8.7	0.5	-17.2	-1.1	2.5
Cc1cc(/C=C2/C(=O)N(C)C(=S)N2C)ccc1N1CCCC1	41.9*	65.2*	5.5	-20.6	29.4*	22.6*
Cc1csc(NC(=O)COCC(=O)O)c1-c1nc2ccccc2s1	-1.7	7.3	52.5*	0.9	0.3	1.1
O=c1/c(=C\c2cc([N+](=O)[O-])cc([N+](=O)[O-])c2O)sc2nc3ccccc3n12	-0.1	5.7	72.2*	-7.5	7.4	5.0
CC(=O)Nc1cc(OC(C)=O)c2nonc2c1OC(C)=O	-2.3	2.5	84.7*	9.9	0.1	1.0
O=c1[nH]c(/C=C\c2ccc(O)c(Cl)c2)nc(O)c1[N+](=O)[O-]	6.9	-9.9	51.3*	-5.9	-0.3	-0.4
Cc1ccc(NC(=O)C2CC(=O)n3ncnc3N2)cc1C (stereo unspecified)	-7.9	-4.7	9.9	9.1	1.6	1.2
COCCNS(=O)(=O)c1ccc2c(c1)C(=O)c1cc(S(=O)(=O)NCCOC)ccc1-2	1.5	-3.4	66.3*	-3.1	0.6	0.3
SMILES	CHO parental Ca	OX1R antag-1	OX1R antag-2	OXTR potentiate	V1aR counter	OXTR agonist
O=[N+]([O-])c1ccc(-c2nnc(-c3ccccc3)c(NCCCO)n2)cc1	1.1	-2.9	38.4*	0.0	1.7	-0.8
CCOC(=O)c1ccc(NC(=O)c2ccc(NC(=O)c3ccccc3)cc2)cc1	-9.5	-21.1	9.8	0.1	0.3	0.1
Nc1c(O)cccc1C(=O)O	1.2	3.6	61.1*	-5.2	0.6	-0.4
Cc1cc(C)cc(N(C(=O)Cc2cccs2)C(C(=O)NC2CCCCC2)c2ccccn2)c1 (stereo unspecified)	-16.8	-5.7	64.9*	-5.6	-1.7	-1.5
CCCCN(C(=O)c1cc(=O)[nH]c2ccccc12)c1c(N)n(CCC)c(=O)[nH]c1=O	-7.6	-19.2	80.4*	-2.0	-0.7	0.2
O=C(Oc1cccc([N+](=O)[O-])c1)C1CCN(C(=O)c2ccc(F)cc2)CC1	0.0	-10.0	14.2	-8.2	4.0	2.9
O=C(Cn1cnc2cc([N+](=O)[O-])ccc2c1=O)Nc1ccccc1-c1ccccc1	-23.2	-22.5	48.5*	-20.6	0.7	-1.2
COCc1c(C(=O)NCC2COc3ccccc3O2)oc2ccccc12 (stereo unspecified)	-25.6	7.0	68.1*	-7.3	-0.9	-1.9
CCCN(C(=O)CSc1ncccn1)C1CCS(=O)(=O)C1 (stereo unspecified)	3.2	-9.0	0.2	-1.2	1.9	1.7
COc1ccc(NC(=O)Cn2c3ccccc3c3nc4n(c(=O)c32)CCS4)cc1OC	-13.9	16.6	25.2	4.9	0.7	0.3
CC1Sc2ccc(S(=O)(=O)CCC(=O)N3CCN(c4cccc(Cl)c4)CC3)cc2NC1=O (stereo unspecified)	33.9*	13.2	14.3	-12.3	13.6	12.3
COc1cc(/C=C(\C#N)c2nc3ccccc3[nH]2)cc(OC)c1O	0.2	12.9	22.8	-10.2	28.9*	27.6*
COc1ccc2sc(-c3ccc(N(C)C)cc3)c(C#Cc3cncn3C)c2c1	-28.3	-17.3	7.6	1.4	-0.1	-0.3
CCc1ccc(-c2cc3c(=O)n(CC(=O)NCCCN4CCN(CC)CC4)nc(C)n3n2)cc1	-11.7	-18.2	3.6	-5.1	0.0	-0.3
COc1ccc(N(CC(=O)NCc2ccccc2)S(=O)(=O)c2c(C)noc2C)cc1	-12.4	-4.8	12.5	-10.0	-0.7	1.5
COc1ccc(OC)c(NC(=O)c2cccc(NC(=O)c3ccccc3)c2)c1	-14.5	-13.9	54.2*	-7.0	-1.8	-1.9
Cc1ccc(C)c(CN2CCCN(C(=O)Cn3ncc4c3-c3ccccc3OC4)C2)c1	-15.6	3.1	56.0*	-0.3	1.4	-0.8
Cc1ccccc1NC1=C/C(=N\S(=O)(=O)c2ccc(C(=O)O)cc2)c2ccccc2C1=O	1.7	-14.7	59.3*	-9.2	0.8	-0.4
